According to publication PMC4832855 (Cancer Science, 2016):

How the values were obtained:
[1] = molecular target: AurB (Homo sapiens, UniProt Q96GD4); test: Kinase inhibition profiling at 100 nmol/L; format: biochemical; conditions: read-out: Inhibition at 100 nmol/L
[2] = system: Btc; test: Kinase inhibition profiling at 100 nmol/L; format: biochemical, human
[3] = molecular target: Met (Homo sapiens, UniProt P08581); test: Kinase inhibition profiling at 100 nmol/L; format: biochemical; conditions: read-out: Inhibition at 100 nmol/L
Met, sequence (P08581 25-1390): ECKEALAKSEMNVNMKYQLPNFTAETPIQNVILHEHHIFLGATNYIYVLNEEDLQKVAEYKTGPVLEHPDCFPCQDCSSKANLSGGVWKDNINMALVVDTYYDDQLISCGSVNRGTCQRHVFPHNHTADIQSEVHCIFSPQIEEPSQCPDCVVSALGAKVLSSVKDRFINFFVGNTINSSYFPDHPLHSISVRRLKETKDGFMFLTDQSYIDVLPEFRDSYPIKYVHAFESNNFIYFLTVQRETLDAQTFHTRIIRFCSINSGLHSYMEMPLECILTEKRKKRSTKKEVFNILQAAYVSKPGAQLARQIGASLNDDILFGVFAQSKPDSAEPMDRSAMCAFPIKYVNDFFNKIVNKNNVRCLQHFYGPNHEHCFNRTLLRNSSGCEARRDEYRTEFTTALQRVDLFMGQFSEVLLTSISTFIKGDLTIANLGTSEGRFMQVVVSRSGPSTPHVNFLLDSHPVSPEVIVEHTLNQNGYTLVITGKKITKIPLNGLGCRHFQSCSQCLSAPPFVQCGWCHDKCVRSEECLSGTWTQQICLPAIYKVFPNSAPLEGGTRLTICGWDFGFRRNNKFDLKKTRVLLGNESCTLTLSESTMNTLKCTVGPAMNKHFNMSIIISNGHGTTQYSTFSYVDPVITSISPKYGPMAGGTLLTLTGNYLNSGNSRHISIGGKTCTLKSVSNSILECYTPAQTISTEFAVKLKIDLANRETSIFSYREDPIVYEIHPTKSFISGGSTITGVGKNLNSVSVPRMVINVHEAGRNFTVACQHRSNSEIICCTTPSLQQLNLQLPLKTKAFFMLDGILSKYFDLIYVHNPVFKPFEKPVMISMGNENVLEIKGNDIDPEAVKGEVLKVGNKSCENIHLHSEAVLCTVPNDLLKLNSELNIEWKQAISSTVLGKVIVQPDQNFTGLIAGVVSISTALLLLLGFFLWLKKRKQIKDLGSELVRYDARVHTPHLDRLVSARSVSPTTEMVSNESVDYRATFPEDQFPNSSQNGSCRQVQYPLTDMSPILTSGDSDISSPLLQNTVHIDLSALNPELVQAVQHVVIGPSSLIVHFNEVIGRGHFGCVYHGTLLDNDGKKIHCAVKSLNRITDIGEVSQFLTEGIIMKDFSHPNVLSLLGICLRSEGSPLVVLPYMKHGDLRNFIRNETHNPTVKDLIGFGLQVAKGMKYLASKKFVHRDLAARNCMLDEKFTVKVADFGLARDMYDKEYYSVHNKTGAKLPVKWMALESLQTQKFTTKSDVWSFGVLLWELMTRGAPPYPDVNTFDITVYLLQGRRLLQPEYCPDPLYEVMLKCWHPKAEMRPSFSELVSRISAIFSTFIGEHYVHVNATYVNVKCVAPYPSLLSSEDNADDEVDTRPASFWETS

[4] = molecular target: fms‐like tyrosine kinase‐1 (Homo sapiens, UniProt P17948); test: Kinase inhibition profiling at 100 nmol/L; format: biochemical; conditions: read-out: Inhibition at 100 nmol/L
fms‐like tyrosine kinase‐1, sequence (P17948 27-1338): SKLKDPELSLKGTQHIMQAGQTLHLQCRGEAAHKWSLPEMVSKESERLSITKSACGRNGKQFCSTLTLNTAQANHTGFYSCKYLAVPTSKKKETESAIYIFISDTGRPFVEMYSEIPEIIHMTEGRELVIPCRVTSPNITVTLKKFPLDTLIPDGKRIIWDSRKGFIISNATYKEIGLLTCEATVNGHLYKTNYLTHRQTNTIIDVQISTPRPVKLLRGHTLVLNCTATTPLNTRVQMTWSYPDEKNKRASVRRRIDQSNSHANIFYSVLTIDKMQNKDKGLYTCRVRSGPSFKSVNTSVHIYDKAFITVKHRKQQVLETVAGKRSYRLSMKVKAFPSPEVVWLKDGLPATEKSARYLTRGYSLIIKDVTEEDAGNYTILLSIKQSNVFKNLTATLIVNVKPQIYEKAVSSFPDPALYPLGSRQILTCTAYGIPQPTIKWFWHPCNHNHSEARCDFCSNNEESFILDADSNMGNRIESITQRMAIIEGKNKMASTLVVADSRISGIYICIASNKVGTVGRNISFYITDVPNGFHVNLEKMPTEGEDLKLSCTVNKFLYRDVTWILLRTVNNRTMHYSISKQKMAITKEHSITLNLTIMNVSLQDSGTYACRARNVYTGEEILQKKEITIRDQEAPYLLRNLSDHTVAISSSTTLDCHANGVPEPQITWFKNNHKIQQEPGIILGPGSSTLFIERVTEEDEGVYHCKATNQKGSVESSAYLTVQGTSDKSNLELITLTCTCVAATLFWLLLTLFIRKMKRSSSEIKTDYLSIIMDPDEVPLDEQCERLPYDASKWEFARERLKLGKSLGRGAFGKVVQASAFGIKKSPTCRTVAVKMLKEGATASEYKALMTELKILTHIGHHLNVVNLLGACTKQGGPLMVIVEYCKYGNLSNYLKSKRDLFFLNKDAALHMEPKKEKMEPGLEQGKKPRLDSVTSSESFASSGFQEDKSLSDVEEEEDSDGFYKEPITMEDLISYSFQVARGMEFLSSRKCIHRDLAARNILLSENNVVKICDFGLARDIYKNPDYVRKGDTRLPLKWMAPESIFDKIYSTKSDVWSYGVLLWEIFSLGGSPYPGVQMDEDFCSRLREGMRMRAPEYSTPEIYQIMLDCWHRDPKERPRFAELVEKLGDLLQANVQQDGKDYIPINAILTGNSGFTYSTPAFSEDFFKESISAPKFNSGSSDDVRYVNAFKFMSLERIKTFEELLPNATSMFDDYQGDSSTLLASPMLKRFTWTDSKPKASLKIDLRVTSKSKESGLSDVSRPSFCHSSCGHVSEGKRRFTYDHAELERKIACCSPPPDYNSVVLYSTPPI

[5] = molecular target: kinase insert domain receptor (Homo sapiens, UniProt P35968); test: Kinase inhibition profiling at 100 nmol/L; format: biochemical; conditions: read-out: Inhibition at 100 nmol/L
kinase insert domain receptor, sequence (P35968 20-1356): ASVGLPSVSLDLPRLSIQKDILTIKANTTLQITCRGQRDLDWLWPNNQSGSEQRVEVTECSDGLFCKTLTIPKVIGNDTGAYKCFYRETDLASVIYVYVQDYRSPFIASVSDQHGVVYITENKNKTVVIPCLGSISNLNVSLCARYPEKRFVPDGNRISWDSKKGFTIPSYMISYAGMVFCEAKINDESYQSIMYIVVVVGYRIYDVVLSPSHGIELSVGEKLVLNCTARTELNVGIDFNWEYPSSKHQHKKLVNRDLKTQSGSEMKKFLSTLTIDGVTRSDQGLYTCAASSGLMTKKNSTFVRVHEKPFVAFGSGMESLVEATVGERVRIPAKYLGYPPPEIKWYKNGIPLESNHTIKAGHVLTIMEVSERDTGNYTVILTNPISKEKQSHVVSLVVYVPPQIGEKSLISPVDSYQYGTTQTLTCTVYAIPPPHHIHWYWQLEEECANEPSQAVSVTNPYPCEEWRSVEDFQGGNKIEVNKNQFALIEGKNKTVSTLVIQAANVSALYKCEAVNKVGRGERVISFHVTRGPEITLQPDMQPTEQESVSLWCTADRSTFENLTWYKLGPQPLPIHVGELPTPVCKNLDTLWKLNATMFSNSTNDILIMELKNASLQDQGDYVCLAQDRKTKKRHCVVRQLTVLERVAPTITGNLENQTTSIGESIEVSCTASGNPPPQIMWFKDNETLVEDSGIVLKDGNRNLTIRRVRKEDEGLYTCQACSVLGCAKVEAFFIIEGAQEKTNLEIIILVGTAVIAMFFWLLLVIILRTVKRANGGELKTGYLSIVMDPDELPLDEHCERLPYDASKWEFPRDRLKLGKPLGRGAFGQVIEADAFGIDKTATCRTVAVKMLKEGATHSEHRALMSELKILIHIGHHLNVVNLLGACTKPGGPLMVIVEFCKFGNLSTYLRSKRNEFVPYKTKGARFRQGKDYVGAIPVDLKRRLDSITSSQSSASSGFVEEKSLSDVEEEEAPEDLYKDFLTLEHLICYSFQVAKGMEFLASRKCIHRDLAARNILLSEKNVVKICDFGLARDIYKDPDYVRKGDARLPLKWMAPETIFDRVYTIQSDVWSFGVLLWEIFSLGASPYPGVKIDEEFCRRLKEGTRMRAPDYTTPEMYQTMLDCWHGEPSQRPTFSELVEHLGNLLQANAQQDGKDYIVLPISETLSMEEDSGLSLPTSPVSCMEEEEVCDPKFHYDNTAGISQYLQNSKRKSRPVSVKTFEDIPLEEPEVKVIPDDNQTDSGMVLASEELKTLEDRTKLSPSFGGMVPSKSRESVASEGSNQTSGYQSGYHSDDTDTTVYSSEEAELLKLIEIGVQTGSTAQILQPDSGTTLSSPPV

[6] = system: HT‐29/GFP colon cancer xenograft; test: HT-29/GFP xenograft model; format: in vivo, mouse; conditions: 40 mg/kg orally once daily for 14 days, SCID mice
[7] = Pharmacokinetic study in mice, single oral dose; format: in vivo, mouse; conditions: for Mean area under the plasma concentration–time curve from time 0 to 24 h / Mean maximum plasma concentration: male SCID mice
Summary of the method: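 Single oral dose of 2, 10 or 20 mg/kg to male mice; plasma sampled over 0–24 h; Cmax, Tmax, elimination half-life and AUC0–24 reported as mean ± SD, n = 3.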

[8] = system: patients with advanced solid tumors; test: Phase I first-in-human study: safety, tolerability, DLT, MTD; format: in vivo
Summary of the method: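 Open-label 3+3 dose-escalation/de-escalation; oral once-daily dosing under overnight fasting for 28 days, 1-week observation, then continuous; AEs graded by CTCAE v3.0 with attribution; DLTs included grade 3 fasting hyperglycemia, grade 3 non-fasting hyperglycemia >4 h, grade 4 hyperglycemia, grade ≥2 cardiac toxicity, other grade ≥3 non-hematologic events, grade 4 neutropenia >7 days, grade 4 thrombocytopenia.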

[9] = system: non‐human primate, rodent; conditions: ref Kyowa Hakko Kirin Co., Tokyo, unpublished data; cited from earlier work
[10] = male, SCID, mouse, plasma, po, 20 mg/kg

AurB, sequence (Q96GD4 whole entry): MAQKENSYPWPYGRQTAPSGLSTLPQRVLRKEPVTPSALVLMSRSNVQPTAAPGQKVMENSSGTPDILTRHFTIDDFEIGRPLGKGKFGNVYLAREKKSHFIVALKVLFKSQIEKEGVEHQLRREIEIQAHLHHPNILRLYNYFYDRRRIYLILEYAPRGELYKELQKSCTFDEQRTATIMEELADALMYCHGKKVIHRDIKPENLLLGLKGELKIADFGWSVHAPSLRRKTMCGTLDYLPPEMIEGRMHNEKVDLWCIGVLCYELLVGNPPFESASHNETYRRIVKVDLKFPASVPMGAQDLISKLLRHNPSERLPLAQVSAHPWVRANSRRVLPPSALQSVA
AurB, sequence (Q9NQS7 803-916 partner limits assumed): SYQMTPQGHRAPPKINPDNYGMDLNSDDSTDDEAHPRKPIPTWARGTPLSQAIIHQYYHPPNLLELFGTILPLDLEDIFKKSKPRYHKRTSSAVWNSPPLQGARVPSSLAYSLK

Compound: Cc1ccsc1C(=O)Nc1cc(CN2CCN(C(=O)CO)CC2)ccc1/C=C/c1n[nH]c2ccccc12 [KW‐2450]
- inhibition at 0.1 µM [1]: 76.8%
- Inhibition at 100 nmol/L [2]: 63.2%
- inhibition at 0.1 µM [3]: 33.8%
- inhibition at 0.1 µM [4]: > 90%
- inhibition at 0.1 µM [5]: > 90%
- In vivo growth inhibitory activity [6]: modest in vivo growth inhibitory activity
- Mean area under the plasma concentration–time curve from time 0 to 24 h ([7]; oral 2 mg/kg): 136 ng/h/mL
- Mean maximum plasma concentration ([7]; oral 2 mg/kg): 37.4 ng/mL
- Mean area under the plasma concentration–time curve from time 0 to 24 h ([7]; oral 10 mg/kg): 1320 ng/h/mL
- Mean maximum plasma concentration ([7]; oral 10 mg/kg): 568 ng/mL
- Mean area under the plasma concentration–time curve from time 0 to 24 h ([7]; oral 20 mg/kg): 3190 ng/h/mL
- Mean maximum plasma concentration ([7]; oral 20 mg/kg): 1510 ng/mL
- Tmax [7, 10]: 0.25 to 1 h
- half-life [7, 10]: 3.71 to 3.99 h
- Anorexia, treatment‐related, Grade 1–2 ([8]; 37.5 mg/day (n = 7)): 2 (28.6) No. of patients (%)
- Anorexia, treatment‐related, Grade 3 ([8]; 37.5 mg/day (n = 7)): 0 (0.0) No. of patients (%)
- Constipation, treatment‐related, Grade 1–2 ([8]; 37.5 mg/day (n = 7)): 1 (14.3) No. of patients (%)
- Constipation, treatment‐related, Grade 3 ([8]; 37.5 mg/day (n = 7)): 0 (0.0) No. of patients (%)
- Decreased appetite, treatment‐related, Grade 1–2 ([8]; 37.5 mg/day (n = 7)): 0 (0.0) No. of patients (%)
- Decreased appetite, treatment‐related, Grade 3 ([8]; 37.5 mg/day (n = 7)): 0 (0.0) No. of patients (%)
- Diarrhea, treatment‐related, Grade 1–2 ([8]; 37.5 mg/day (n = 7)): 0 (0.0) No. of patients (%)
- Diarrhea, treatment‐related, Grade 3 ([8]; 37.5 mg/day (n = 7)): 0 (0.0) No. of patients (%)
- Dizziness, treatment‐related, Grade 1–2 ([8]; 37.5 mg/day (n = 7)): 1 (14.3) No. of patients (%)
- Dizziness, treatment‐related, Grade 3 ([8]; 37.5 mg/day (n = 7)): 0 (0.0) No. of patients (%)
- Fatigue, treatment‐related, Grade 1–2 ([8]; 37.5 mg/day (n = 7)): 4 (57.1) No. of patients (%)
- Fatigue, treatment‐related, Grade 3 ([8]; 37.5 mg/day (n = 7)): 0 (0.0) No. of patients (%)
- Hyperglycemia, treatment‐related, Grade 1–2 ([8]; 37.5 mg/day (n = 7)): 1 (14.3) No. of patients (%)
- Hyperglycemia, treatment‐related, Grade 3 ([8]; 37.5 mg/day (n = 7)): 0 (0.0) No. of patients (%)
- Mucosal inflammation, treatment‐related, Grade 1–2 ([8]; 37.5 mg/day (n = 7)): 1 (14.3) No. of patients (%)
- Mucosal inflammation, treatment‐related, Grade 3 ([8]; 37.5 mg/day (n = 7)): 0 (0.0) No. of patients (%)
- Nausea, treatment‐related, Grade 1–2 ([8]; 37.5 mg/day (n = 7)): 2 (28.6) No. of patients (%)
- Nausea, treatment‐related, Grade 3 ([8]; 37.5 mg/day (n = 7)): 0 (0.0) No. of patients (%)
- Pain, treatment‐related, Grade 1–2 ([8]; 37.5 mg/day (n = 7)): 0 (0.0) No. of patients (%)
- Pain, treatment‐related, Grade 3 ([8]; 37.5 mg/day (n = 7)): 0 (0.0) No. of patients (%)
- Rash, treatment‐related, Grade 1–2 ([8]; 37.5 mg/day (n = 7)): 1 (14.3) No. of patients (%)
- Rash, treatment‐related, Grade 3 ([8]; 37.5 mg/day (n = 7)): 1 (14.3) No. of patients (%)
- Vomiting, treatment‐related, Grade 1–2 ([8]; 37.5 mg/day (n = 7)): 1 (14.3) No. of patients (%)
- Vomiting, treatment‐related, Grade 3 ([8]; 37.5 mg/day (n = 7)): 0 (0.0) No. of patients (%)
- Patients with dose‐limiting toxicity ([8]; 37.5 mg/day, one of seven patients, grade 3 rash): 14.3%
- Anorexia, treatment‐related, Grade 1–2 ([8]; 50 mg/day (n = 6)): 0 (0.0) No. of patients (%)
- Anorexia, treatment‐related, Grade 3 ([8]; 50 mg/day (n = 6)): 0 (0.0) No. of patients (%)
- Constipation, treatment‐related, Grade 1–2 ([8]; 50 mg/day (n = 6)): 1 (16.7) No. of patients (%)
- Constipation, treatment‐related, Grade 3 ([8]; 50 mg/day (n = 6)): 0 (0.0) No. of patients (%)
- Decreased appetite, treatment‐related, Grade 1–2 ([8]; 50 mg/day (n = 6)): 3 (50.0) No. of patients (%)
- Decreased appetite, treatment‐related, Grade 3 ([8]; 50 mg/day (n = 6)): 0 (0.0) No. of patients (%)
- Diarrhea, treatment‐related, Grade 1–2 ([8]; 50 mg/day (n = 6)): 2 (33.3) No. of patients (%)
- Diarrhea, treatment‐related, Grade 3 ([8]; 50 mg/day (n = 6)): 0 (0.0) No. of patients (%)
- Dizziness, treatment‐related, Grade 1–2 ([8]; 50 mg/day (n = 6)): 2 (33.3) No. of patients (%)
- Dizziness, treatment‐related, Grade 3 ([8]; 50 mg/day (n = 6)): 0 (0.0) No. of patients (%)
- Fatigue, treatment‐related, Grade 1–2 ([8]; 50 mg/day (n = 6)): 4 (66.7) No. of patients (%)
- Fatigue, treatment‐related, Grade 3 ([8]; 50 mg/day (n = 6)): 0 (0.0) No. of patients (%)
- Hyperglycemia, treatment‐related, Grade 1–2 ([8]; 50 mg/day (n = 6)): 2 (33.3) No. of patients (%)
- Hyperglycemia, treatment‐related, Grade 3 ([8]; 50 mg/day (n = 6)): 2 (33.3) No. of patients (%)
- Mucosal inflammation, treatment‐related, Grade 1–2 ([8]; 50 mg/day (n = 6)): 1 (16.7) No. of patients (%)
- Mucosal inflammation, treatment‐related, Grade 3 ([8]; 50 mg/day (n = 6)): 0 (0.0) No. of patients (%)
- Nausea, treatment‐related, Grade 1–2 ([8]; 50 mg/day (n = 6)): 4 (66.7) No. of patients (%)
- Nausea, treatment‐related, Grade 3 ([8]; 50 mg/day (n = 6)): 0 (0.0) No. of patients (%)
- Pain, treatment‐related, Grade 1–2 ([8]; 50 mg/day (n = 6)): 2 (33.3) No. of patients (%)
- Pain, treatment‐related, Grade 3 ([8]; 50 mg/day (n = 6)): 0 (0.0) No. of patients (%)
- Rash, treatment‐related, Grade 1–2 ([8]; 50 mg/day (n = 6)): 0 (0.0) No. of patients (%)
- Rash, treatment‐related, Grade 3 ([8]; 50 mg/day (n = 6)): 0 (0.0) No. of patients (%)
- Vomiting, treatment‐related, Grade 1–2 ([8]; 50 mg/day (n = 6)): 1 (16.7) No. of patients (%)
- Vomiting, treatment‐related, Grade 3 ([8]; 50 mg/day (n = 6)): 0 (0.0) No. of patients (%)
- Patients with dose‐limiting toxicity ([8]; 50 mg/day, two of six patients, grade 3 non‐fasting hyperglycemia): 33.3%
- Anorexia, treatment‐related, Grade 1–2 ([8]; Total (n = 13)): 2 (15.4) No. of patients (%)
- Anorexia, treatment‐related, Grade 3 ([8]; Total (n = 13)): 0 (0.0) No. of patients (%)
- Constipation, treatment‐related, Grade 1–2 ([8]; Total (n = 13)): 2 (15.4) No. of patients (%)
- Constipation, treatment‐related, Grade 3 ([8]; Total (n = 13)): 0 (0.0) No. of patients (%)
- Decreased appetite, treatment‐related, Grade 1–2 ([8]; Total (n = 13)): 3 (23.1) No. of patients (%)
- Decreased appetite, treatment‐related, Grade 3 ([8]; Total (n = 13)): 0 (0.0) No. of patients (%)
- Diarrhea, treatment‐related, Grade 1–2 ([8]; Total (n = 13)): 2 (15.4) No. of patients (%)
- Diarrhea, treatment‐related, Grade 3 ([8]; Total (n = 13)): 0 (0.0) No. of patients (%)
- Dizziness, treatment‐related, Grade 1–2 ([8]; Total (n = 13)): 3 (23.1) No. of patients (%)
- Dizziness, treatment‐related, Grade 3 ([8]; Total (n = 13)): 0 (0.0) No. of patients (%)
- Fatigue, treatment‐related, Grade 1–2 ([8]; Total (n = 13)): 8 (61.5) No. of patients (%)
- Fatigue, treatment‐related, Grade 3 ([8]; Total (n = 13)): 0 (0.0) No. of patients (%)
- Hyperglycemia, treatment‐related, Grade 1–2 ([8]; Total (n = 13)): 3 (23.1) No. of patients (%)
- Hyperglycemia, treatment‐related, Grade 3 ([8]; Total (n = 13)): 2 (15.4) No. of patients (%)
- Mucosal inflammation, treatment‐related, Grade 1–2 ([8]; Total (n = 13)): 2 (15.4) No. of patients (%)
- Mucosal inflammation, treatment‐related, Grade 3 ([8]; Total (n = 13)): 0 (0.0) No. of patients (%)
- Nausea, treatment‐related, Grade 1–2 ([8]; Total (n = 13)): 6 (46.2) No. of patients (%)
- Nausea, treatment‐related, Grade 3 ([8]; Total (n = 13)): 0 (0.0) No. of patients (%)
- Pain, treatment‐related, Grade 1–2 ([8]; Total (n = 13)): 2 (15.4) No. of patients (%)
- Pain, treatment‐related, Grade 3 ([8]; Total (n = 13)): 0 (0.0) No. of patients (%)
- Vomiting, treatment‐related, Grade 1–2 ([8]; Total (n = 13)): 2 (15.4) No. of patients (%)
- Vomiting, treatment‐related, Grade 3 ([8]; Total (n = 13)): 0 (0.0) No. of patients (%)
- Maximum tolerated dose (MTD) ([8]; once daily orally, continuous): 37.5 mg
- Recommended phase II dose (RP2D) ([8]; oral, once daily): 37.5 mg/day
- Hyperglycemia at pharmacologically active (lower) doses [9]: hyperglycemia induced
